Assay results published in ChEMBL document CHEMBL3286247, “Expansion of Antibacterial Spectrum of Muraymycins toward Pseudomonas aeruginosa” (ACS Med Chem Lett, 2014).
In brackets after ≈: the same amount, converted by molar mass.

Columns and labels:
Pseudomonas aeruginosa [1] = test: Antibacterial activity against Pseudomonas aeruginosa PAO1 assessed as growth inhibition after 20 hrs by microdilution method; type: functional; conditions: PAO1, 20 h
Outline: (§1)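 Broth microdilution per CLSI in cation-adjusted Mueller-Hinton broth, using serial 2-fold compound dilutions. Each strain was inoculated at 5 × 10⁴ CFU per well in 0.1 mL. Plates were incubated at 35 °C for 20 h, and the MIC was then scored.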

Pseudomonas aeruginosa [2] = test: Antibacterial activity against Pseudomonas aeruginosa ATCC 27853 assessed as growth inhibition after 20 hrs by microdilution method; type: functional; conditions: ATCC 27853, 20 h; outline: as §1
Pseudomonas aeruginosa [3] = test: Antibacterial activity against clinical isolate Pseudomonas aeruginosa SR27156 assessed as growth inhibition after 20 hrs by microdilution method; type: functional; conditions: SR27156, 20 h; outline: as §1
[4] = Inhibition of Staphylococcus aureus MraY by fluorescence assay
Outline: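 Purified S. aureus MraY was given UDP-MurNAc-dansylpentapeptide as substrate. Formation of dansylated lipid I was followed by fluorescence enhancement (excitation 355 nm, emission 535 nm).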

Pseudomonas aeruginosa [5] = test: Antibacterial activity against Pseudomonas aeruginosa ATCC 25619 assessed as growth inhibition after 20 hrs by microdilution method; type: functional; conditions: ATCC 25619, 20 h; outline: as §1
Pseudomonas aeruginosa [6] = test: Antibacterial activity against Pseudomonas aeruginosa YY165 deltamexB mutant assessed as growth inhibition after 20 hrs by microdilution method; type: functional; conditions: YY165, 20 h
Outline: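 Broth microdilution per CLSI in cation-adjusted Mueller–Hinton broth; serial 2-fold compound dilutions inoculated with 5 × 10⁴ CFU per well (0.1 mL), incubated 35 °C for 20 h, then MIC scored. Strain YY165 is a MexB deletion mutant lacking the inner-membrane transporter of the MexAB-OprM efflux system.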

[7] = Metabolic stability in rat liver microsomes assessed as compound remaining at 2 uM after 30 mins incubation by LC-MS/MS analysis
[8] = Metabolic stability in human liver microsomes assessed as compound remaining at 2 uM after 30 mins incubation by LC-MS/MS analysis
HepG2 = test: Cytotoxicity against human HepG2 cells; type: functional, cell-based

Row | SMILES | MIC (Pseudomonas aeruginosa [1]) [µg/mL] | MIC (Pseudomonas aeruginosa [2]) [µg/mL] | MIC (Pseudomonas aeruginosa [3]) [µg/mL] | IC50 [4] [nM] | MIC (Pseudomonas aeruginosa [5]) [µg/mL] | MIC (Pseudomonas aeruginosa [6]) [µg/mL] | remaining at 0.5 h, 2 µM [7] [%] | remaining at 0.5 h, 2 µM [8] [%] | IC50 (HepG2) [µg/mL]
1 | CCCCCCCCCCCCCCC[C@H](NC(=O)[C@@H](NC(=O)OCc1ccccc1)[C@@H]1CCNC(=N)N1)C(=O)NCCCN[C@H](C(=O)O)[C@H](O[C@@H]1O[C@H](CN)[C@@H](O)[C@H]1O)[C@H]1O[C@@H](n2ccc(=O)[nH]c2=O)[C@H](O)[C@@H]1O | > 64 | > 64 | > 64 | 4.2 | > 64 | > 64 | – | – | –
2 | CCCCCCCCCCCCCCCCNC(=O)[C@@H](NCCCNC(=O)[C@@H](N)CCCNC(=N)N)[C@H](O[C@@H]1O[C@H](CN)[C@@H](O)[C@H]1O)[C@H]1O[C@@H](n2ccc(=O)[nH]c2=O)[C@H](O)[C@@H]1O | 32 (≈ 36.2 µM) | 16 (≈ 18.1 µM) | 16 (≈ 18.1 µM) | 12.2 | 16 (≈ 18.1 µM) | 16 (≈ 18.1 µM) | – | – | –
3 | CCCCCCCCCCCCCCC[C@H](NC(=O)c1ccccn1)C(=O)NCCCN[C@H](C(=O)O)[C@H](O[C@@H]1O[C@H](CN)[C@@H](O)[C@H]1O)[C@H]1O[C@@H](n2ccc(=O)[nH]c2=O)[C@H](O)[C@@H]1O | > 64 | > 64 | > 64 | 6.4 | 64 (≈ 72.9 µM) | > 64 | – | – | –
4 | CCCCCCCCCCCCCCC[C@H](NC(=O)[C@@H](N)CCCNC(=N)N)C(=O)NCCCN[C@H](C(=O)O)[C@H](O[C@@H]1O[C@H](CN)[C@@H](O)[C@H]1O)[C@H]1O[C@@H](n2ccc(=O)[nH]c2=O)[C@H](O)[C@@H]1O | 16 (≈ 17.2 µM) | 32 (≈ 34.4 µM) | 16 (≈ 17.2 µM) | 2.2 | 8 (≈ 8.61 µM) | 8 (≈ 8.61 µM) | – | – | –
5 | CCCCCCCCCCCCCCC[C@H](NC(=O)[C@@H](N)CCCN)C(=O)NCCCN[C@H](C(=O)O)[C@H](O[C@@H]1O[C@H](CN)[C@@H](O)[C@H]1O)[C@H]1O[C@@H](n2ccc(=O)[nH]c2=O)[C@H](O)[C@@H]1O | 64 (≈ 72.1 µM) | 64 (≈ 72.1 µM) | 32 (≈ 36.1 µM) | 3.8 | 32 (≈ 36.1 µM) | 32 (≈ 36.1 µM) | – | – | –
6 | CCCCCCCCCCCCCCC[C@H](NC(=O)[C@@H](N)CCCSC)C(=O)NCCCN[C@H](C(=O)O)[C@H](O[C@@H]1O[C@H](CN)[C@@H](O)[C@H]1O)[C@H]1O[C@@H](n2ccc(=O)[nH]c2=O)[C@H](O)[C@@H]1O | > 64 | 64 (≈ 69.7 µM) | 64 (≈ 69.7 µM) | 8.5 | 16 (≈ 17.4 µM) | 16 (≈ 17.4 µM) | – | – | –
7 | CCCCCCCCC(=O)NCCCCCC(=O)NCCCN[C@H](C(=O)O)[C@H](O[C@@H]1O[C@H](CN)[C@@H](O)[C@H]1O)[C@H]1O[C@@H](n2ccc(=O)[nH]c2=O)[C@H](O)[C@@H]1O | > 64 | > 64 | > 64 | 97.3 | > 64 | > 64 | – | – | –
8 | CCCCCCCCCCCCCCCCC(=O)N[C@@H](CCCNC(=N)N)C(=O)NCCCN[C@H](C(=O)O)[C@H](O[C@@H]1O[C@H](CN)[C@@H](O)[C@H]1O)[C@H]1O[C@@H](n2ccc(=O)[nH]c2=O)[C@H](O)[C@@H]1O | 16 (≈ 17.5 µM) | 32 (≈ 35 µM) | 16 (≈ 17.5 µM) | 1.6 | 16 (≈ 17.5 µM) | 8 (≈ 8.75 µM) | 81.1 | 89.5 | –
9 | CCCCCCCCCCCCCCC[C@H](NC(=O)[C@@H](NC(=O)N[C@H](C(=O)O)C(C)C)[C@H]1CCNC(=N)N1)C(=O)NCCCN[C@H](C(=O)O)[C@H](O[C@@H]1O[C@H](CN)[C@@H](O)[C@H]1O)[C@H]1O[C@@H](n2ccc(=O)[nH]c2=O)[C@H](O)[C@@H]1O | > 64 | > 64 | > 64 | 0.8 | > 64 | > 64 | – | – | –
10 | CCCCCCCCCCCCCCCCC(=O)N[C@@H](CCCNC(=N)N)C(=O)NCCCN[C@H](C(=O)NCCCCNC(=N)N)[C@H](O[C@@H]1O[C@H](CN)[C@@H](O)[C@H]1O)[C@H]1O[C@@H](n2ccc(=O)[nH]c2=O)[C@H](O)[C@@H]1O | 4 (≈ 3.9 µM) | 8 (≈ 7.8 µM) | 8 (≈ 7.8 µM) | 0.6 | 8 (≈ 7.8 µM) | 4 (≈ 3.9 µM) | 69.8 | 86.9 | 34 (≈ 33.1 µM)
